Results taken from ChEMBL document CHEMBL3351414, “Novel 9'-substituted-noscapines: synthesis with Suzuki cross-coupling, structure elucidation and biological evaluation” (Eur J Med Chem, 2014).
pIC50: −log10 of the molar value. Activity calls are given as the source filed them. The calls are words filed in the database; no cut-off is given here.

Experiments:
HeLa [1] = assay: Disruption of microtubule network in human HeLa cells assessed as induction of spherical morphology at 25 uM after 24 hrs by immunofluorescence microscopy; format: cell-based
Summary of the method: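 HeLa cells exposed 24 h at 25 µM, fixed in cold 4% formaldehyde for 15 min, and stained with anti-β-tubulin plus Alexa-conjugated secondary antibody, with DAPI counterstain. Cells were imaged by confocal microscopy.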

HeLa [2] = assay: Effect on PCM1 protein in human HeLa cells assessed as accumulation of pericentriolar material at 25 uM after 24 hrs by immunofluorescence microscopy; format: functional, cell-based
Summary of the method: (§1)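 After 24 h at 25 µM, HeLa cells were stained with anti-PCM1 and Alexa-conjugated secondary antibody, with phalloidin-tetramethylrhodamine B for actin and DAPI for nuclei. Cells were imaged by confocal microscopy at 60×.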

HeLa [3] = assay: Effect on cell morphology in human HeLa cells assessed as disorganization of actin filament at 25 uM after 24 hrs by confocal microscopy relative to control; format: functional, cell-based; summary of the method: as §1
Jurkat [4] = assay: Cell cycle arrest in human Jurkat cells assessed as accumulation at G2/M phase at 10 to 25 uM after 24 hrs by flow cytometry; format: functional, cell-based
Summary of the method: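 5×10^5 HeLa or Jurkat cells exposed to graded compound concentrations for 24 h. Cells were fixed in ice-cold 70% ethanol, lysed with RNase A/0.1% Triton X-100 buffer and stained with propidium iodide. DNA content was read by flow cytometry. Phase percentages are mean ± SEM of three independent experiments.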

CA46 [5] = assay: Antiproliferative activity against human CA46 cells assessed as reduction in cell viability after 72 hrs by MTT assay; format: functional, cell-based; settings: CA46, 72 h
CA46 [6] = assay: Cell cycle arrest in human CA46 cells assessed as accumulation at G2/M phase at 5 times IC50 by flow cytometry; format: functional
CA46 [7] = assay: Cell cycle arrest in human CA46 cells assessed as reduction in mitotic index by Giemsa staining method relative to control; format: functional; parameters: scale not given: the % may be the effect or the level left
Summary of the method: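 CA46 Burkitt lymphoma cells grown in RPMI 1640 with 17% FBS and 2 mM L-glutamine at 37 °C, 5% CO2, treated 16 h. Cells were swollen 10 min in half-strength PBS, fixed in 0.5% acetic acid–1.5% ethanol, then spread from 25% acetic acid/75% ethanol. Slides were Giemsa-stained. Mitotic cells were those with condensed chromosomes and no nuclear membrane, with ≥200 cells counted per condition.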

HeLa [8] = assay: Upregulation of cyclin B protein level in human HeLa cells at 25 uM after 24 hrs by Western blot analysis; format: functional, cell-based
HeLa [9] = assay: Upregulation of aurora kinase A protein level in human HeLa cells at 25 uM after 24 hrs by Western blot analysis; format: functional, cell-based
HeLa [10] = assay: Induction of DNA damage in human HeLa cells assessed as increase in phosphorylated form of histone gamma-H2A.X level at 25 uM after 24 hrs by Western blot analysis; format: functional, cell-based
Summary of the method: (§2)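 HeLa cells treated 24 or 48 h at 25 µM, then washed in PBS and lysed 30 min on ice. 20 µg protein per lane was resolved on 7.5–15% SDS-PAGE and blotted to PVDF. Blots were probed for cyclin B, p-cdc2 Tyr15, cdc25C and γH2A.X, with β-actin reprobe as loading control and ECL detection.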

HeLa [11] = assay: Induction of apoptosis in human HeLa cells assessed as viable cells at 25 uM after 24 hrs using Annexin-V/PI staining by flow cytometry (reference value: 86.7 %); format: functional; settings: read-out: Activity
HeLa [12] = assay: Induction of apoptosis in human HeLa cells assessed as late apoptotic cells at 25 uM after 24 hrs using Annexin-V/PI staining by flow cytometry (reference value: 4.31 %); format: functional
HeLa [13] = assay: Induction of apoptosis in human HeLa cells assessed as caspase 3 cleavage at 25 uM after 24 to 48 hrs by Western blot analysis; format: functional, cell-based
Summary of the method: (§3)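 HeLa cells treated 24 or 48 h at 25 µM, then lysed. 20 µg protein per lane was run on SDS-PAGE and transferred to PVDF. Membranes were probed 2 h at room temperature for cleaved caspase-9, caspase-3, cleaved PARP, Bcl-2, Mcl-1 or Bax, with peroxidase secondary antibody and ECL. β-Actin reprobe served as loading control.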

HeLa [14] = assay: Induction of apoptosis in human HeLa cells assessed as caspase 9 cleavage at 25 uM after 24 to 48 hrs by Western blot analysis; format: functional, cell-based; summary of the method: as §3
HeLa [15] = assay: Induction of apoptosis in human HeLa cells assessed as PARP cleavage at 25 uM after 24 to 48 hrs by Western blot analysis; format: functional, cell-based; summary of the method: as §3
Jurkat [16] = assay: Antiproliferative activity against human Jurkat cells assessed as reduction in cell viability after 72 hrs by MTT assay; format: functional, cell-based
Summary of the method: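 Cells kept in RPMI-1640 (Jurkat, SEM, RS4;11) or DMEM (A549, HeLa, IGROV-1, HT-29) with 10% FBS plus penicillin/streptomycin. 8×10^3 cells per well were left 18 h at 37 °C in 5% CO2. Medium was then replaced with fresh medium holding graded compound concentrations from 10 mM DMSO stocks. Cells were incubated 72 h and viability read by MTT. IC50 is the mean ± SEM from dose–response curves of at least three independent experiments.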

PBL = assay: Cytotoxicity against resting human PBLs assessed as reduction in cell growth; format: cell-based
Summary of the method: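 Peripheral blood lymphocytes from healthy donors, tested either resting (no PHA) or PHA-stimulated. Value is the concentration reducing cell growth by 50%, mean ± SEM of three separate experiments.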

HeLa [17] = assay: Downregulation of cyclin B protein level in human HeLa cells at 25 uM after 48 hrs by Western blot analysis; format: functional, cell-based; summary of the method: as §2
HeLa [18] = assay: Upregulation of cdc25c protein level in human HeLa cells at 25 uM after 24 hrs by Western blot analysis; format: functional, cell-based
HeLa [19] = assay: Downregulation of cdc25c protein level in human HeLa cells at 25 uM after 24 hrs by Western blot analysis; format: functional, cell-based; settings: in the assay text read “after 48 hrs” for “after 24 hrs”; summary of the method: as §2
HeLa [20] = assay: Induction of DNA damage in human HeLa cells assessed as increase in phosphorylated form of histone gamma-H2A.X level at 25 uM after 48 hrs by Western blot analysis; format: functional, cell-based; summary of the method: as §2
Tubulin = Tubulin (Bos taurus, UniProt Q6B856+Q862L2+Q862F3); assay: Displacement of [3H]colchicine from bovine brain tubulin assessed as rate of assembly after 10 mins by liquid scintillation counting

Row | SMILES | Activity (HeLa [1]) [%] | Activity (HeLa [2]) | Activity (HeLa [3]) | Activity (Jurkat [4]) | Activity (HeLa [8]) | Activity (HeLa [9]) | Activity (HeLa [10]) | viability at 25 µM (HeLa [11]) [%] | Activity (HeLa [12]) [%] | Activity (HeLa [13]) | Activity (HeLa [14]) | Activity (HeLa [15]) | pIC50 (Jurkat [16]) | pIC50 (PBL) | Activity (HeLa [19]) | other results
1 | COc1ccc2c(c1OC)C(=O)O[C@@H]2[C@H]1c2c(c(C)c3c(c2OC)OCO3)CCN1C | 70 | Active | Active | Active | Active | Active | Active | 9.8 | 13.9 | Active | Active | Active | 5.23 | < 3.70 |  | pIC50 (CA46 [5]): 4.74; Activity (CA46 [6]): >80%; Activity (CA46 [7]): 38%
2 | COc1ccc2c(c1OC)C(=O)O[C@@H]2[C@H]1c2c(c(-c3ccc(C)cc3)c3c(c2OC)OCO3)CCN1C |  |  | Active | Active | Active | Active | Active | 5.88 | 22.9 | Active | Active | Active | 5.29 | < 3.70 | Active | Activity (HeLa [17]): Active; Activity (HeLa [18]): Active
3 | COc1ccc2c(c1OC)C(=O)O[C@@H]2[C@H]1c2c(c(Br)c3c(c2OC)OCO3)CCN1C | 70 | Active | Active |  |  |  |  | 76.8 | 44.7 | Active | Active | Active | 5.52 | < 3.70 | Active | Activity (HeLa [20]): Active; IC50 (Tubulin): > 400 µM
